The nature of assay [1]: inhibitors of TNFa-induced NFkB p65 translocation, primary screen, imaging, HUVEC, MLSMR starter and 10KST1 sets (AID 438;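 active = inhibition above 20% together with a positive visual image hit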;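 note: compound added about 3h40 before a 20 min TNFalpha stimulation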;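 for inhibition: signal is the nuclear over cytoplasmic p65 intensity ratio per well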). The note with it: HUVEC TNFa-induced p65 nuclear translocation; cell count: measured here: nuclei count (cytotoxicity indicator), at 2.08 µM; inhibition: at 2 µM, stronger effect = higher value, 0% TNFa-plus-vehicle, 100% no-TNFa wells.
Assay [2] can be described thus: endothelial E-selectin expression blockers – imaging, HUVEC, immunofluorescence, MLSMR starter and 10KST1 sets, primary screen (AID 487;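 active = visually confirmed hit in the image check and inhibition above 20%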;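 for inhibition: signal is fraction of cell area covered by stained E-selectin grains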;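 for nuclei count: 100% = median nuclei count of all wells on the same plate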). The note with it: HUVEC TNFalpha-induced E-selectin immunofluorescence imaging, at 2 µM; inhibition: stronger effect = higher value; nuclei count: measured here: cell number, toxicity.
Assay [3] in a line: Primary imaging screen for DUSP6 inhibitors that restore phospho-Erk in transfected HeLa cells, chemical complementation (AID 609;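 active = compounds giving at least 50% inhibition in the cell-based MKP-3 phosphatase rescue imaging test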;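 for inhibition: phospho-Erk level distribution per well compared with pooled transfected vehicle control wells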). The note with it: HeLa MKP-3 transfected, phospho-Erk imaging KS statistic, at 10 µM, cells stimulated with TPA for 15 min.
Assay [4] has as its target Dual specificity protein phosphatase 6 (Homo sapiens) (UniProt Q16828). The assay is described as above. The note with it: HeLa MKP-3 transfected, phospho-Erk imaging KS statistic; at 10 µM; stronger effect = higher value; cells stimulated with TPA for 15 min.
The target of assay [5] is Voltage-gated potassium channel subunit beta-2 (Rattus norvegicus) (UniProt P62483). Description: inhibitors of rat Kvbeta2 reductase activity – biochemical, NADPH fluorescence, primary screen (AID 622;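 active = fluorescence slope higher than the sample average by over 3 SD, cut at about -0.22 in these data, passing the limit was not always enough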;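 note: slope of raw intensity against log time taken from 70 to 1610 s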). The conditions noted are these: recombinant KvBeta, 4-cyanobenzaldehyde reduction, at 10 µM, stronger effect = higher value.
Voltage-gated potassium channel subunit beta-2 (Rattus norvegicus), sequence (P62483 whole entry, looked up): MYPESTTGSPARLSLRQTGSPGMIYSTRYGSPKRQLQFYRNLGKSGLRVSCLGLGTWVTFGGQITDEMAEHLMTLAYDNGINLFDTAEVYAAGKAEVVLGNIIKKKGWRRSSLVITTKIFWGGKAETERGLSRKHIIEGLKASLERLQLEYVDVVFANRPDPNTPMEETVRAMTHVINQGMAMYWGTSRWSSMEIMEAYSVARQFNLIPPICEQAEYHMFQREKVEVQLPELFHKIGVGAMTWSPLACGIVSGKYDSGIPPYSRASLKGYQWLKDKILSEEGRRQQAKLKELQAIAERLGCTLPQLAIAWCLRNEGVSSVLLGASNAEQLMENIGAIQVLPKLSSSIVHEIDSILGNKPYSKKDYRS
Assay [6] has the same target. Nature of the assay: enhancers of rat Kvbeta2 NADPH turnover – biochemical, NADPH fluorescence, primary screen (AID 623;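 active = NADPH fluorescence slope more negative than the mean of all samples by about 3 SD, 99.7% confidence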;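 note: fluorescence intensity change per second fitted from 20 to 320 s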). The note with it: Recombinant KvBeta, NADPH fluorescence decrease slope, 10 min; at 10 µM; stronger effect = lower value.
Assay [7] concerns the target Muscarinic acetylcholine receptor M4 (Homo sapiens) (UniProt P08173). Description: M4-linked GIRK flux change, two-sided – cell-based, HEK293 M4/GIRK, thallium flux, BTC-AM, M4 allosteric agonist project, primary screen (AID 625).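 Note: thallium influx through GIRK channels coupled to M4 in HEK293 cells with BTC-AM dye.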 The conditions noted are these: at 10 µM, actives lie on both sides. Summed up: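 Material – HEK293 cells with M4 receptor and GIRK channels · Buffer or medium – pH 7.3 thallium assay buffer · Doses – one dose, 10 µM final · Timing – cells overnight at 37 °C, BTC-AM loading 1 h, reads 2 min total · Measured by – kinetic fluorescence with BTC-AM dye · Controls – carbachol and DMSO controls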

A short description of assay [8]: inhibitors of larval lipid processing in zebrafish, primary screen, whole organism, PED6 fluorescence, gall bladder and intestine (AID 686;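 active = a full or partial loss of lipid-probe fluorescence in the fish gall bladder, intestine or both, judged by eye; inactive = no fluorescence loss, or compound toxic to the fish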;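 note: larvae 5 to 7 days old with five fish per well; signal comes from phospholipase A2 cleavage of quenched PED6 carried via bile; overnight exposure to compound and PED6 before scoring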). The note with it: Zebrafish larvae PED6 lipid processing, fluorescence scoring; screened at 20 µM (by protocol). The method in brief:
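system = live zebrafish larvae aged 5-7 days, whole organism | probe or stimulus = ingested quenched lipid PED6 at 100 nM | doses = 20 µM single dose | timing = overnight exposure | detection = fluorescence microscopy with visual scoring of gall bladder and intestine | read-out = visual per-well fluorescence inhibition score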

A short description of assay [9]: loss of swimming-algae plug formation – whole organism, Chlamydomonas reinhardtii, WT vs cilia-less mutant, absorbance, 96-well, primary screen (AID 463189;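 active = inhibition at or above 50% relative to wild type and mutant plate controls; inactive = inhibition below 50%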;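 note: 0% = wild type cc124 cells in DMSO and 100% = ciliumless bld1 mutant cells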). The conditions noted are these: Chlamydomonas reinhardtii gravitaxis, OD600 absorbance, 2 days; at 10 µM; stronger effect = higher value.
The mark [10] stands for this setting: measured here: cell density z-score.
Where [11] appears, read: measured here: nuclear c-Myc green intensity z-score.
The mark [12] stands for this setting: measured here: nuclear pErk red intensity z-score, stronger effect = higher value.

SMILES strings stand for the structures. Calls of active or inactive are those of the source.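 Rule for the calls, unless noted: active = fluorescence slope after compound addition differing from the mean of all tested samples at 99.7% confidence, mostly higher but some lower; inactive = the rest.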

Dual specificity protein phosphatase 6 (Homo sapiens), sequence (Q16828 whole entry, looked up): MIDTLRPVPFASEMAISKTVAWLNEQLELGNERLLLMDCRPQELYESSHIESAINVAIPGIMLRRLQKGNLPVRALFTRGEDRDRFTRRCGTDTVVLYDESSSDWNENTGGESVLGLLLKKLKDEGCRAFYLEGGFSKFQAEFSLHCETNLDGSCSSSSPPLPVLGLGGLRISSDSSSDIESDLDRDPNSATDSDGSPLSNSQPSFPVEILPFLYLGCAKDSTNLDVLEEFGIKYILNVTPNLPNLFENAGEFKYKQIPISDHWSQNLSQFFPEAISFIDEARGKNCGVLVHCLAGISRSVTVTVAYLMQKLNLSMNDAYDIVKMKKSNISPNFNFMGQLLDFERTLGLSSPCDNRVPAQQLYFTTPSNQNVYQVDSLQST
Muscarinic acetylcholine receptor M4 (Homo sapiens), sequence (P08173 whole entry, looked up): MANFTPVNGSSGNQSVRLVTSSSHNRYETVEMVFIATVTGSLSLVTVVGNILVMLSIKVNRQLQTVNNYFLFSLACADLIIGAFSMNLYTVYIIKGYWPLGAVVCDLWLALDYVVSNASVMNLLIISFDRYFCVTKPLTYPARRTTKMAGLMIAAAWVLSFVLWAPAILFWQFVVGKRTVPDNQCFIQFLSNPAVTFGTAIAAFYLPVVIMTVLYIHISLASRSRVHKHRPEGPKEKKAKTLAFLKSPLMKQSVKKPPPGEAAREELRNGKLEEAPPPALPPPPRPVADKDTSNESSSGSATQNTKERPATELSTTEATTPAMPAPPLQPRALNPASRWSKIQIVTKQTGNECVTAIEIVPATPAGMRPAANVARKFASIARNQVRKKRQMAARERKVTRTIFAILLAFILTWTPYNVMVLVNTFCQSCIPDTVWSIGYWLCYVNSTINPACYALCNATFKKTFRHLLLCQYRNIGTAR

In general, inhibition refers to the change of the read-out against control, counted positive when it falls. On to `COc1ccc(-n2ncc3c(Nc4cccc(C)c4)ncnc32)cc1`, for which the cell count in assay [1] was 629. Further, the inhibition in assay [1] is -11.3% (inactive); in [2], -122% (inactive); in assay [4], 11.4% (inactive); in assay [9] it was 3.81% (inactive). This molecule yielded a nuclei count in assay [2] of 182%. The figures for the z-score in assay [3] (setting [10]), in assay [3] (setting [11]) and in [3] (setting [12]) were 1.43, 1.07 and -1.65, respectively. The results for the fluorescence slope in assay [5] and in assay [7] were -0.319 (inactive) and 0.00486 (inactive), respectively. Besides, the NADPH fluorescence slope in assay [6] was -1.2e-05 (inactive). Further, the molecule was classed as inactive in [8].

For `O=C(c1ccc2c3c(cccc13)C(=O)N(O)C2=O)N1CCCCC1`, in assay [1], the cell count stood at 583. The inhibition in [1] is -6.7% (inactive); in assay [2], 65.6% (active); in assay [4] it was 35.1% (inactive); in assay [9] it was 35.8% (inactive). This molecule also displayed a nuclei count in assay [2] of 92.9%. The z-score was 1.73 in [3] (setting [10]), -0.867 in [3] (setting [11]) and -1.15 in assay [3] (setting [12]). The fluorescence slope in [5] is -0.426 (inactive); in assay [7] it was 0.00526 (inactive). Besides, the NADPH fluorescence slope in assay [6] was -3.2e-05 (inactive). In addition, the molecule was classed as inactive in [8].

Regarding `C=CCNc1nc(NCc2ccccc2)c(C#N)c2c1CN(C)CC2`, the cell count in assay [1] worked out at 592. Further, the inhibition was -6.3% (inactive) in assay [1], -14.9% (inactive) in [2], -2.09% (inactive) in assay [4] and 21.1% (inactive) in assay [9]. In assay [2], this molecule showed a nuclei count of 156%. In addition, the z-score was 0.516 in assay [3] (setting [10]), -0.0927 in assay [3] (setting [11]) and 0.356 in assay [3] (setting [12]). The figures for the fluorescence slope in assay [5] and in assay [7] were -0.407 (inactive) and 0.00402 (inactive), respectively. For the same molecule, the NADPH fluorescence slope in assay [6] was -5.5e-05 (inactive). In addition, in assay [8], the call was inactive.

Consider `CC1(C)CC(=O)C(C=NCCN2CCN(CCc3ccccc3)CC2)=C(O)C1`, for which, in assay [1], the cell count is 367. In addition, the inhibition is -0.8% (inactive) in [1], -22.3% (inactive) in assay [2], -2.69% (inactive) in [4] and -9.36% (inactive) in [9]. Also, in assay [2], the nuclei count was determined as 94.1%. In addition, the z-score was -1.16 in assay [3] (setting [10]), 0.888 in assay [3] (setting [11]) and -1.15 in assay [3] (setting [12]). Further, the fluorescence slope in [5] was -0.506 (inactive); in [7], 0.00481 (inactive). In assay [6], the NADPH fluorescence slope is 1.2e-05 (inactive). Also, the result in assay [8] was inactive.

Take `CCCc1cc(NCCN2CCOCC2)n2c(nc3ccccc32)c1C#N`: the cell count in assay [1] worked out at 472. Further, the inhibition was 0.5% (inactive) in assay [1], -144% (inactive) in [2], 1.98% (inactive) in assay [4] and -18.9% (inactive) in assay [9]. For the same molecule, in assay [2], the nuclei count is 105%. The z-score in [3] (setting [10]) is -1.9; in assay [3] (setting [11]) it was 2.65; in assay [3] (setting [12]) it was 0.164. For the same molecule, the fluorescence slope is -0.324 (inactive) in assay [5] and 0.00729 (inactive) in [7]. Also, the NADPH fluorescence slope in [6] was 7.2e-06 (inactive). The outcome in [8] was inactive.

In the case of `COCCNc1oc(-c2ccc(F)cc2)nc1C#N`, the cell count in assay [1] was 631. Also, the inhibition in [1] was -8.1% (inactive); in assay [2], -48.8% (inactive); in assay [4], 24% (inactive); in assay [9], -8.51% (inactive). For the same molecule, the nuclei count in [2] amounted to 162%. For the same molecule, the z-score in assay [3] (setting [10]) is 1.98; in assay [3] (setting [11]), -0.407; in [3] (setting [12]) it was 1.1. For the same molecule, the fluorescence slope was -0.446 (inactive) in assay [5] and 0.00617 (inactive) in assay [7]. Further, the NADPH fluorescence slope in assay [6] was -6.5e-05 (inactive). In addition, the result in assay [8] was inactive.

On to `COc1nnnc2c1sc1nc(N3CCOCC3)c3c(c12)CC(C)(C)OC3`, for which, in assay [1], the cell count stood at 590. Moreover, the inhibition in assay [1] was -3.9% (inactive); in assay [2] it was -92.2% (inactive); in [4], -13.3% (inactive); in assay [9] it was -3.82% (inactive). Besides, in assay [2], the nuclei count is 154%. Further, the z-score in assay [3] (setting [10]) was 0.493; in [3] (setting [11]), 0.116; in assay [3] (setting [12]) it was -0.785. For the same molecule, the figures for the fluorescence slope in [5] and in [7] were -0.482 (inactive) and 0.00514 (inactive), respectively. Also, the NADPH fluorescence slope in assay [6] is -0.000107 (inactive). Moreover, in assay [8], the molecule was classed as inactive.

These data come from PubChem BioAssay.
